Compound activity: PubChem BioAssay, The Scripps Research Institute Molecular Screening Center
M5 PAM – human M5 muscarinic receptor positive allosteric modulators, primary screen, CHO-K1 cells, Fluo-8 calcium fluorescence; Muscarinic acetylcholine receptor M5 (Homo sapiens), P08912; CHO-K1 hM5, ACh EC20 PAM; 0% = ACh EC20, 100% = ACh EC100; AID 624038, 2012; 0.3% of 360,000 active; activation, % at 3 µM;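 active = activation above the run cutoff, the mean activation of all test compounds plus 3 SD, cut at about 18% in these data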
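System: CHO-K1 cell line with stable human muscarinic M5 receptor expression | Also added: EC20 acetylcholine as agonist stimulus | Compound: One concentration, 3 µM final (nominal) | Timing: Fluo-8 loading 80 min at 37 °C plus 30 min room temperature | Measured by: Fluo-8 calcium dye fluorescence, kinetic read | Read-out basis: % activation, ACh-normalized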
M5 ag – human M5 muscarinic receptor agonists, primary screen, CHO-K1 cells, Fluo-8 calcium fluorescence; Muscarinic acetylcholine receptor M5 (Homo sapiens), P08912; CHO-K1 hM5 cells; 0% DMSO wells, 100% maximal acetylcholine response; activation, % at 3 µM; 0.19% of 360,000 active; AID 624037, 2012;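 active = activation above the run's mean over test compounds plus 3 SD, cut at about 23% in these data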;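 note: signal is peak over basal fluorescence ratio across the kinetic read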
M4 PAM – human M4 muscarinic receptor positive allosteric modulators, primary screen, CHO-K1 cells, Fluo-8 calcium fluorescence; Muscarinic acetylcholine receptor M4 (Homo sapiens), P08173; CHO-K1 hM4/Gqi5, ACh EC20; 0% = ACh EC20, 100% = maximal ACh; activation, % at 3 µM; 0.4% of 360,000 active; AID 624126, 2012;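 active = activation above its plate's cutoff, the mean activation of sample wells plus 3 SD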
Target sequence (P08173 whole entry, looked up): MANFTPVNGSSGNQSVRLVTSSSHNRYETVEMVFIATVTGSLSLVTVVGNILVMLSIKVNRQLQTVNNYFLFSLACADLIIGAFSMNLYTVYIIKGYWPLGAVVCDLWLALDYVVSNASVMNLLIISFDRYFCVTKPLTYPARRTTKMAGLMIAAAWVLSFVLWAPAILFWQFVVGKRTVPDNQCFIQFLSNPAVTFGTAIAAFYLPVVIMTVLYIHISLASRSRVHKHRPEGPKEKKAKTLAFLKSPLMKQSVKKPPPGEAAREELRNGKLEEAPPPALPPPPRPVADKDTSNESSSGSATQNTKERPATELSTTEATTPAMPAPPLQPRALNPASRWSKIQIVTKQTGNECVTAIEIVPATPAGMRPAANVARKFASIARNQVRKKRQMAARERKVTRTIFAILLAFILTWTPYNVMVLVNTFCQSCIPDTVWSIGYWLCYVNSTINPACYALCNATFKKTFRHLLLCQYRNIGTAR
CHRM5 antagonist – human M5 muscarinic receptor antagonists, primary screen, CHO cells, Fluo-8 calcium fluorescence; Muscarinic acetylcholine receptor M5 (Homo sapiens), P08912; CHO-hM5 cells, ACh EC80; inhibition, % at 3 µM; 0.59% of 360,000 active; AID 624040, 2012;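 active = inhibition above a per-plate cutoff, the mean of that plate's test compounds plus 3 SD, cut at about 27% in these data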;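 note: 0% = acetylcholine EC80 with DMSO and 100% = DMSO without agonist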
CHRM4 agonist – human M4 muscarinic receptor agonists, primary screen, CHO-K1 cells, Fluo-8 calcium fluorescence | Muscarinic acetylcholine receptor M4 (Homo sapiens), P08173 | CHO-K1 hM4/Gqi5; vehicle 0%, full acetylcholine response 100% | activation, % at 3 µM | 0.14% of 360,000 active | AID 624127, 2012;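 active = activation above the run mean over all test wells plus 3 SD, cut at about 32% in these data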;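 note: peak over basal fluorescence ratio per well then scaled between controls; 0% = DMSO wells and 100% = acetylcholine at EC100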
M4 antag – human M4 muscarinic receptor antagonists, primary screen, CHO cells, Fluo-8 calcium fluorescence; CHO-hM4 cells, ACh EC80; inhibition, % at 3 µM; 0.73% of 360,000 active; AID 624125, 2012;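 active = inhibition above its plate's cutoff, the mean inhibition of sample wells plus 3 SD, cut at about 27% in these data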;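 note: 0% = acetylcholine EC80 with DMSO and 100% = DMSO without agonist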
* hit, by the source's call. Sampled rows, rich in hits. Any-hit rate of the full collection: about 1.9%.

Results for CSc1ncccc1C(=O)N1CCN(S(=O)(=O)c2ccccc2)CC1 ?
M5 PAM: 2; M5 ag: 2; M4 PAM: -7; CHRM5 antagonist: 4; CHRM4 agonist: 1; M4 antag: -5

What do the screens show for `Cc1cccc(C)c1NC(=O)C1CCCN(CCCc2ccccc2)C1` (stereo not drawn)?
M5 PAM: -34; M5 ag: -11; M4 PAM: -25; CHRM5 antagonist: 22; CHRM4 agonist: 2; M4 antag: 83*

How did COc1ccc(Cc2nc3ccc(C(=O)N(C)CCn4ccnc4)cc3o2)cc1OC do in these assays?
M5 PAM: -5; M5 ag: -2; M4 PAM: 0; CHRM5 antagonist: 6; CHRM4 agonist: 0; M4 antag: 0

How did COc1ccc(S(=O)(=O)Nc2ccc(F)cc2F)cc1C(=O)N1CCOCC1 do in these assays?
M5 PAM: -1; M5 ag: -2; M4 PAM: 0; CHRM5 antagonist: 4; CHRM4 agonist: 0; M4 antag: -24

Results for COC(=O)c1cnc(Oc2ccc(NC(=O)NC(=O)c3c(F)cccc3Cl)cc2)cc1C(F)(F)F ?
M5 PAM: 1; M5 ag: 1; M4 PAM: 3; CHRM5 antagonist: 13; CHRM4 agonist: 0; M4 antag: -1

What do the screens show for `Fc1ccc(N2CCN(Cc3cn[nH]c3-c3ccccc3)CC2)cc1`?
M5 PAM: -3; M5 ag: 7; M4 PAM: -7; CHRM5 antagonist: 4; CHRM4 agonist: 1; M4 antag: -3

Results for O=C(CN1CCN(c2ccccc2)CC1)Nc1ccc2c(c1)CCC2 ?
M5 PAM: 0; M5 ag: -3; M4 PAM: 21*; CHRM5 antagonist: -5; CHRM4 agonist: 1; M4 antag: -6

Results for CC(C)(C)NC(=O)CN(Cc1ccc2c(c1)OCO2)C(=O)CNS(=O)(=O)c1ccc(F)cc1 ?
M5 PAM: 27*; M5 ag: 1; M4 PAM: 45*; CHRM5 antagonist: 11; CHRM4 agonist: 17; M4 antag: 16

What do the screens show for `NCCc1nnc(SCc2ccc(F)cc2)o1`?
M5 PAM: 3; M5 ag: -7; M4 PAM: 1; CHRM5 antagonist: -3; CHRM4 agonist: 0; M4 antag: -2

How did CCS(=O)(=O)c1ccc(O)c(NC(=O)CCCC(=O)O)c1 do in these assays?
M5 PAM: 2; M5 ag: 2; M4 PAM: -3; CHRM5 antagonist: -1; CHRM4 agonist: 0; M4 antag: 12

How did COc1ccc(C2=NS(=O)(=O)N(C)C(C(=O)N3CCC(C(N)=O)CC3)=C2)cc1 do in these assays?
M5 PAM: -11; M5 ag: 2; M4 PAM: -12; CHRM5 antagonist: 3; CHRM4 agonist: 1; M4 antag: 34*

Results for Oc1ccc(N=Nc2c(O)ccc3ccccc23)cc1 ?
M5 PAM: -2; M5 ag: 1; M4 PAM: 31*; CHRM5 antagonist: 10; CHRM4 agonist: 1; M4 antag: 12

What do the screens show for `N#CCCN(Cc1ccccc1)C(=S)Nc1ccccc1`?
M5 PAM: 8; M5 ag: -4; M4 PAM: 21*; CHRM5 antagonist: 1; CHRM4 agonist: 2; M4 antag: -10

Results for Cc1nc(N)sc1-c1csc(Nc2ccccn2)n1 ?
M5 PAM: 2; M5 ag: 0; M4 PAM: 1; CHRM5 antagonist: 0; CHRM4 agonist: 0; M4 antag: 28*

Results for O=C(Cc1ccc(NC2=NC3CS(=O)(=O)CC3S2)cc1)NCc1ccccc1 (stereo not drawn) ?
M5 PAM: 2; M5 ag: 2; M4 PAM: -2; CHRM5 antagonist: 1; CHRM4 agonist: 1; M4 antag: 9

What do the screens show for `COc1ccc(CCNC(=O)Nc2ccc3c(c2)c(=O)n(C)n3CC=C(C)C)cc1OC`?
M5 PAM: -1; M5 ag: 1; M4 PAM: 2; CHRM5 antagonist: 1; CHRM4 agonist: 1; M4 antag: 3

How did Cc1ccccc1S(=O)(=O)Cc1ccc(C(=O)NC2CCCCCC2)o1 do in these assays?
M5 PAM: 10; M5 ag: 3; M4 PAM: 15*; CHRM5 antagonist: -3; CHRM4 agonist: 4; M4 antag: 9

Results for COCCC(=O)N1CCC(Oc2ccc(C(=O)NC(C)CCn3cccn3)cc2)CC1 (stereo not drawn) ?
M5 PAM: -3; M5 ag: 0; M4 PAM: 5; CHRM5 antagonist: 5; CHRM4 agonist: -1; M4 antag: -7

How did O=C1/C(=C\c2ccc(Cl)c(Cl)c2)CN(C(=O)CCN2CCOCC2)C/C1=C/c1ccc(Cl)c(Cl)c1 do in these assays?
M5 PAM: -1; M5 ag: 8; M4 PAM: -7; CHRM5 antagonist: 17; CHRM4 agonist: 6; M4 antag: 43*

How did COCCNc1ncnc2c1cnn2-c1ccc(Cl)cc1 do in these assays?
M5 PAM: -4; M5 ag: 2; M4 PAM: 13; CHRM5 antagonist: 19; CHRM4 agonist: 6; M4 antag: 28*

What do the screens show for `CCCCCCN1C(=O)CC(NC(=O)OCC2c3ccccc3-c3ccccc32)C/C=C\C1C(C)C` (stereo not drawn)?
M5 PAM: -1; M5 ag: -1; M4 PAM: 3; CHRM5 antagonist: -3; CHRM4 agonist: 0; M4 antag: -15

Results for N=C(N)c1ccc(OCCCCCOc2ccc(C(=N)N)cc2)cc1 ?
M5 PAM: -7; M5 ag: -2; M4 PAM: -14; CHRM5 antagonist: 6; CHRM4 agonist: 0; M4 antag: 31*

How did Cn1c(SCC(N)=O)nnc1-c1ccc(S(=O)(=O)N2CCCC2)cc1 do in these assays?
M5 PAM: -2; M5 ag: -4; M4 PAM: 0; CHRM5 antagonist: 10; CHRM4 agonist: 2; M4 antag: -4

What do the screens show for `Oc1ccccc1Oc1ncc(Br)c(N2CCOCC2)n1`?
M5 PAM: -23; M5 ag: -8; M4 PAM: -18; CHRM5 antagonist: 11; CHRM4 agonist: 1; M4 antag: 40*
